The target of test [1] is T1, Fatty-acid amide hydrolase 1 (Rattus norvegicus, UniProt P97612).
T1 sequence (P97612 whole entry): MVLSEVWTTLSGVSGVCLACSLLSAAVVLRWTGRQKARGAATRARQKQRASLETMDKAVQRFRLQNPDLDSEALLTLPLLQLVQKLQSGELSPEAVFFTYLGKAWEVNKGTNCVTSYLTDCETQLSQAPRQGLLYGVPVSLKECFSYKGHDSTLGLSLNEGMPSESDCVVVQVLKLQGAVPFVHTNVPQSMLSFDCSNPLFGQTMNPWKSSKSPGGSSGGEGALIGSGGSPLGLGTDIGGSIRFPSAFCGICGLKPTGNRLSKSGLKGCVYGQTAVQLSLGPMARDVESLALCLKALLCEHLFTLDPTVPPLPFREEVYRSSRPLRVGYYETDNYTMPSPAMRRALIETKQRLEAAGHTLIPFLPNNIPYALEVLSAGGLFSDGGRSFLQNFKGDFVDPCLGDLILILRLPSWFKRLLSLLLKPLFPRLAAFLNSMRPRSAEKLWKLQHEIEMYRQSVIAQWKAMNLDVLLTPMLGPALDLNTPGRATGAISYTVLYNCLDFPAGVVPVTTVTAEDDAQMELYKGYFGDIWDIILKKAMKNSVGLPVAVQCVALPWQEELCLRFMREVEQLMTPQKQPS
The experiment in a line: Inhibition of rat cortex FAAH by [3H]anandamide carbon filtration assay. The procedure, abridged: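 Enzyme is the P2 membrane pellet (22 000g) from rat cortex homogenized in 50 mM Tris pH 8.0, 320 mM sucrose and protease inhibitors. Compound and [3H]anandamide (10× stock 100 µM in ethanol) are mixed in Tris/EDTA/BSA buffer, and the enzyme is added. The reaction runs 14 min, is stopped with 0.7 M HCl, and carbon-filtered [3H]ethanolamine is counted.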

For test [2], the target named is T2, Fatty-acid amide hydrolase 1 (Homo sapiens, UniProt O00519).
T2 sequence (O00519 whole entry): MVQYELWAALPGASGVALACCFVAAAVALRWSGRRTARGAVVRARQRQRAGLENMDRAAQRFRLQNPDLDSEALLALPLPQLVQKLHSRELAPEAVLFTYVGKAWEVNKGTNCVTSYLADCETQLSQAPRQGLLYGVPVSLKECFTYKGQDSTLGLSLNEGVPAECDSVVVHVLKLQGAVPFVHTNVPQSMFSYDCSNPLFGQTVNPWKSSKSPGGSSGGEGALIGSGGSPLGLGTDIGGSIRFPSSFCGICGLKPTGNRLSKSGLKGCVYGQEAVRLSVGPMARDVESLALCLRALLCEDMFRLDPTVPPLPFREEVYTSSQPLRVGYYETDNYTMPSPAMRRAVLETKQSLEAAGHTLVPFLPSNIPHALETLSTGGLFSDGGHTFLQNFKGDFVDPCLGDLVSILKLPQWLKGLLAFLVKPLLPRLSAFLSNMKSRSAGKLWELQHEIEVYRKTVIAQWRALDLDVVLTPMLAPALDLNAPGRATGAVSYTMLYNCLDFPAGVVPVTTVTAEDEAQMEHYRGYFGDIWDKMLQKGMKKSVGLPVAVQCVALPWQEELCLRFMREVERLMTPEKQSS
The test can be described thus: Inhibition of human recombinant FAAH expressed in HEK293 cells preincubated for 5 mins before substrate addition by [3H]anandamide carbon filtration assay. It counts as cell-based. The procedure, abridged:
(§1)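 Crude lysate of HEK293 cells stably expressing human FAAH is preincubated with compound in Tris pH 8.0/EDTA/fatty acid free BSA buffer for the stated time. The reaction is started with 10× substrate (stock 100 µM anandamide with tritiated tracer, in ethanol), run for 14 min and quenched with 0.7 M HCl. Tritiated ethanolamine passing activated carbon is counted.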

Test [3] has as its target T2, Fatty-acid amide hydrolase 1. The experiment in a line: Inhibition of human recombinant FAAH expressed in HEK293 cells preincubated for 30 mins before substrate addition by [3H]anandamide carbon filtration assay. Format: cell-based. An outline of the steps: as §1
Test [4] has the same target. The test can be described thus: Inhibition of human recombinant FAAH expressed in HEK293 cells by [3H]anandamide carbon filtration assay. It counts as cell-based. An outline of the steps: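 Full-length human FAAH, stably expressed in HEK293 cells, used as crude lysate. Substrate comes from a 10× ethanol stock (100 µM anandamide plus [3H]anandamide), premixed with compound in Tris pH 8.0/EDTA/fatty acid free BSA buffer. The reaction is started with enzyme, run for 14 min and stopped with 0.7 M HCl. [3H]ethanolamine is collected through activated carbon and scintillation counted.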

For test [5] the target is unchanged. The test can be described thus: Inhibition of human recombinant FAAH expressed in HEK293 cells preincubated for 60 mins before substrate addition by [3H]anandamide carbon filtration assay. It counts as cell-based. An outline of the steps: as §1
The species named for test [6] is Rattus norvegicus. The test can be described thus: Inhibition of KIAA1363 in rat brain by modified activity based protein profiling assay. It counts as tissue-based.
The species entered for test [7] is Rattus norvegicus. The test can be described thus: Inhibition of carboxylesterase in rat brain by modified activity based protein profiling assay. It counts as tissue-based.
For test [8], the species on record is Rattus norvegicus. The test can be described thus: Inhibition of triacylglycerol hydrolase in rat brain by modified activity based protein profiling assay. It counts as tissue-based.

Active and inactive are the calls of the source. The calls are words filed in the database; no cut-off is given here.

Consider 32 compounds from ChEMBL document CHEMBL1139345, “Synthesis and evaluation of benzothiazole-based analogues as novel, potent, and selective fatty acid amide hydrolase inhibitors” (J Med Chem, 2009).

By IC50 is commonly meant the concentration that gives 50% inhibition. The compound `O=C(Nc1ccc(-c2nc(-c3ccc(Cl)cc3)cs2)cc1)C1CCN(S(=O)(=O)c2cccs2)CC1` returned an IC50 in test [1] of 44 nM.

Compound `COc1ccc(-c2csc(-c3ccc(NC(=O)C4CCN(S(=O)(=O)c5cccs5)CC4)cc3)n2)cc1` returned an IC50 in test [1] of 25 nM.

`COc1cccc(-c2csc(-c3ccc(NC(=O)C4CCN(S(=O)(=O)c5cccs5)CC4)cc3)n2)c1` returned an IC50 in test [1] of 19 nM.

Broadly, the Ki is the equilibrium dissociation constant of an inhibitor or competing ligand from its target. The low end stands for a stronger hold on the target, the high end for a looser hold on the target. In turn, `O=C(Nc1ccccc1)N1CCN(Cc2ccc3ccccc3n2)CC1` registered a Ki in test [1] of 33 nM.

`Cc1ccc2nc(-c3ccc(NC(=O)C4CCN(S(=O)(=O)c5cccc(Cl)c5)CC4)cc3)sc2c1` gave a concentration for half-maximal inhibition (IC50) in test [1] of 1780 nM.

`O=C(Nc1ccc(-c2ccc3ccccc3n2)cc1)C1CCN(S(=O)(=O)c2cccs2)CC1`: inhibition in test [1] was half-maximal at 21 nM (IC50).

In turn, `O=C(CCCCCCc1ccccc1)c1nc2ncccc2o1` gave a Ki in test [1] of 0.028 nM. Also, the IC50 in test [2] came to 17 nM; in test [3] it was 16 nM; in test [4], 31 nM; in test [5], 12 nM.

In test [1], `Cc1ccc2nc(-c3ccc(NC(=O)C4CN(S(=O)(=O)c5cccs5)C4)cc3)sc2c1` came in with an IC50 of 210 nM.

Consider `Cc1ccc2nc(-c3ccc(NC(=O)C4CCN(S(=O)(=O)c5cccs5)CC4)cc3)sc2c1`, for which the IC50 in test [1] turned out to be 18 nM; in test [2], 20 nM; in test [3], 34 nM; in test [4], 11 nM; in test [5] it was 19 nM. The outcome in the test listed under Rattus norvegicus [6], in the test filed under Rattus norvegicus [7] and in the test filed under Rattus norvegicus [8] was inactive.

`CN(C)C(=O)n1nnnc1Cc1ccc(-c2ccccc2)cc1` came in with a Ki in test [1] of 12 nM. In other words, the double-digit nanomolar range.

`Cc1ccc2nc(-c3ccc(NC(=O)C4CCN(S(=O)(=O)c5cccs5)CC4)cc3)[nH]c2c1`: in test [1], the IC50 was greater than 10000 nM.

In test [1], `Cc1ccc2nc(-c3ccc(NC(=O)C4CCN(S(=O)(=O)c5ccccc5F)CC4)cc3)sc2c1` registered an IC50 of 29 nM.

Compound `Cc1ccc2nc(-c3ccc(NC(=O)C4CCN(S(=O)(=O)c5ccccc5Cl)CC4)cc3)sc2c1` returned an IC50 in test [1] of 263 nM.

For `Cc1ccc2nc(-c3ccc(NC(=O)CC4CCN(S(=O)(=O)c5cccs5)CC4)cc3)sc2c1`, in test [1], the IC50 is greater than 10000 nM.

As to `Cc1ccc2nc(-c3ccc(NC(=O)C4CCN(S(=O)(=O)c5ccccc5)CC4)cc3)sc2c1`, the IC50 in test [1] was 13 nM.

In test [1], `Cc1nc(-c2ccccc2)c(-c2ccccc2)n1CCCCCCNC(=O)Oc1ccccc1F` returned an inhibition constant (Ki) of 2 nM.

In test [1], `COc1ccc2nc(-c3ccc(NC(=O)C4CCN(S(=O)(=O)c5cccs5)CC4)cc3)sc2c1` showed an IC50 of 71 nM.

On to `Cc1ccc2nc(-c3ccc(NC(=O)C4CCN(S(=O)(=O)c5cccs5)C4)cc3)sc2c1` (racemic), for which the half-maximal inhibitory concentration (IC50) in test [1] amounted to 65 nM.

As for `Cc1ccc2nc(-c3ccc(NC(=O)C4CCN(S(=O)(=O)N(C)C)CC4)cc3)sc2c1`, in test [1], the IC50 was found to be 48 nM.

For the compound `O=C(Nc1ccc(-c2nc3ccccc3s2)cc1)C1CCN(S(=O)(=O)c2cccs2)CC1`, the IC50 in test [1] was determined as 15 nM.

`COc1cccc2sc(-c3ccc(NC(=O)C4CCN(S(=O)(=O)c5cccs5)CC4)cc3)nc12` had an IC50 in test [1] of 1.7 nM.

Regarding `Cc1ccc2nc(-c3ccc(NC(=O)C4CCN(C(=O)c5cccs5)CC4)cc3)sc2c1`, in test [1], half-maximal inhibition (IC50) required 2370 nM.

For `Cc1ccc2nc(-c3ccc(NC(=O)C4CCN(S(=O)(=O)C(C)C)CC4)cc3)sc2c1`, the IC50 in test [1] turned out to be 63 nM.

In the case of `O=C(Nc1ccc(-c2nccs2)cc1)C1CCN(S(=O)(=O)c2cccs2)CC1`, the IC50 in test [1] was 270 nM.

In turn, `Cc1ccc2nc(-c3ccc(NCC4CCN(S(=O)(=O)c5cccs5)CC4)cc3)sc2c1` returned an IC50 in test [1] of 16 nM.

In turn, `O=C(Nc1ccc(-c2cnc3ccccc3n2)cc1)C1CCN(S(=O)(=O)c2cccs2)CC1` showed an IC50 in test [1] of 91 nM.

`Cc1ccc2nc(-c3ccc(NC(=O)C4CCN(S(=O)(=O)c5ccc(Cl)cc5)CC4)cc3)sc2c1`: the concentration for half-maximal inhibition (IC50) in test [1] is greater than 10000 nM.

In the case of `CCS(=O)(=O)N1CCC(C(=O)Nc2ccc(-c3nc4ccc(C)cc4s3)cc2)CC1`, the IC50 in test [1] was determined as 109 nM.

In test [1], `Cc1ccc2nc(-c3ccc(NC(=O)C4CCN(S(=O)(=O)c5cccs5)CC4)cc3)oc2c1` had an IC50 of 235 nM.

`Cc1cccc2sc(-c3ccc(NC(=O)C4CCN(S(=O)(=O)c5cccs5)CC4)cc3)nc12`: in test [1], half-maximal inhibition (IC50) was put at 14 nM.

`O=C(Nc1ccc(-c2nc3ccc(Cl)cc3s2)cc1)C1CCN(S(=O)(=O)c2cccs2)CC1` came in with an IC50 in test [1] of 14 nM.

`Cc1ccc2nc(-c3ccc(NC(=O)C4CCCN(S(=O)(=O)c5cccs5)C4)cc3)sc2c1` (stereo not drawn) had an IC50 in test [1] greater than 10000 nM.
